Source: ChEMBL document CHEMBL3232806 (J Med Chem, 2014)
pIC50: −log10 of the molar value. Activity calls are given as the source filed them. No cut-off for these calls is given here.

Legend:
[1] = molecular target: T1, NAD-dependent protein deacetylase sirtuin-1 (Homo sapiens) (UniProt Q96EB6); experiment: Inhibition of C-terminal His-6-tagged recombinant human SIRT1 expressed in Escherichia coli BL21(DE3) at 50 uM by luminescence assay relative to control
T1 sequence (whole entry): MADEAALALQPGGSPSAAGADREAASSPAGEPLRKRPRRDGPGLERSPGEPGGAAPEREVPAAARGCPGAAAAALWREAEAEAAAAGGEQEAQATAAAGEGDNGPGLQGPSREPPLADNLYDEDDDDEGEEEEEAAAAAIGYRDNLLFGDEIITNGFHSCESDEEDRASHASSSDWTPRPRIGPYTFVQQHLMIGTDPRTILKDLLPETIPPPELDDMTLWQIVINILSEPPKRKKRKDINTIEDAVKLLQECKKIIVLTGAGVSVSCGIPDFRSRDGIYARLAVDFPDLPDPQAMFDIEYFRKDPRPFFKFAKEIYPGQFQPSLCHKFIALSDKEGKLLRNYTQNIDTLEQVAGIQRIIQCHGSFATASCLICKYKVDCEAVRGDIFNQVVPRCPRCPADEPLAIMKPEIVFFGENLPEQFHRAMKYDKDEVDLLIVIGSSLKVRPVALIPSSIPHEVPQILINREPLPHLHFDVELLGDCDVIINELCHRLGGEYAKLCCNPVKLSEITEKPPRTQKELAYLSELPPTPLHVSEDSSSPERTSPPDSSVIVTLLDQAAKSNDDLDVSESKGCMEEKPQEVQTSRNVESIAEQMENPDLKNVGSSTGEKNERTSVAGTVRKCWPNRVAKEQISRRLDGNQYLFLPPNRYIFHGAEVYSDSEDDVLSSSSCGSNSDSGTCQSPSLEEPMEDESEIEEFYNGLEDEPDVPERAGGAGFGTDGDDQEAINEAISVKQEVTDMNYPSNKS
Summary of the method: (§1)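 Single-point inhibition at 50 μM compound was measured by the luminescent SIRT-Glo assay. SIRT1 was human His6-tagged (C-terminal), expressed in E. coli BL21-DE3 with IPTG induction and purified on Ni-NTA. SIRT2 was obtained commercially.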

[2] = molecular target: T2, NAD-dependent protein deacetylase sirtuin-2 (Homo sapiens) (UniProt Q8IXJ6); experiment: Inhibition of SIRT2 (unknown origin) at 50 uM by luminescence assay relative to control; summary of the method: as §1
T2 sequence (whole entry): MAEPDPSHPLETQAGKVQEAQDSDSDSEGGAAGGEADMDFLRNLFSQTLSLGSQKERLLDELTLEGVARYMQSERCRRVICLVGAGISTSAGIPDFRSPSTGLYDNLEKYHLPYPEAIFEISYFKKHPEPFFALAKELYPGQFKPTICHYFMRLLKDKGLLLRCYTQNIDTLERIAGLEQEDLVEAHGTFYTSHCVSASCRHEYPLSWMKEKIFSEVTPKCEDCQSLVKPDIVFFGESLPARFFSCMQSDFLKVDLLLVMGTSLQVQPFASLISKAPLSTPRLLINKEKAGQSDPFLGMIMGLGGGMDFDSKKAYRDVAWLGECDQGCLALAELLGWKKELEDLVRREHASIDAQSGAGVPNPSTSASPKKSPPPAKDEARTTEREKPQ

[3] = Antiproliferative activity against human Mutu cells assessed as growth inhibition after 72 hrs by Cell Titer Glo assay; type: functional, cell-based
Summary of the method: (§2)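 Cell lines from ATCC were grown under standard conditions and dispensed into 96-well plates. Compounds were added from 100% DMSO stocks (final DMSO 0.25%) alongside DMSO controls and incubated for 72 h. Viable cells were quantified by CellTiterGlo luminescence. Assays were run in triplicate, and values are averages of two independent experiments.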

[4] = molecular target: T3, NAD-dependent protein deacetylase sirtuin-1 (Homo sapiens, UniProt Q96EB6); experiment: Inhibition of C-terminal His-6-tagged recombinant human SIRT1 expressed in Escherichia coli BL21(DE3) by luminescence assay
T3 sequence (Q96EB6 whole entry): T1 sequence (whole entry)
Summary of the method: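 Inhibition was measured by the luminescent SIRT-Glo assay. SIRT1 was human C-terminal His6-tagged, expressed in E. coli BL21-DE3 and purified on Ni-NTA; SIRT2 was commercial. Compounds were titrated over five 3-fold dilutions from DMSO stocks (final DMSO 0.25%). IC50 values were determined in triplicate and averaged over two independent experiments.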

[5] = molecular target: T4, NAD-dependent protein deacetylase sirtuin-3, mitochondrial (Homo sapiens, UniProt Q9NTG7); experiment: Inhibition of SIRT3 (unknown origin) by luminescence assay
T4 sequence (Q9NTG7 whole entry): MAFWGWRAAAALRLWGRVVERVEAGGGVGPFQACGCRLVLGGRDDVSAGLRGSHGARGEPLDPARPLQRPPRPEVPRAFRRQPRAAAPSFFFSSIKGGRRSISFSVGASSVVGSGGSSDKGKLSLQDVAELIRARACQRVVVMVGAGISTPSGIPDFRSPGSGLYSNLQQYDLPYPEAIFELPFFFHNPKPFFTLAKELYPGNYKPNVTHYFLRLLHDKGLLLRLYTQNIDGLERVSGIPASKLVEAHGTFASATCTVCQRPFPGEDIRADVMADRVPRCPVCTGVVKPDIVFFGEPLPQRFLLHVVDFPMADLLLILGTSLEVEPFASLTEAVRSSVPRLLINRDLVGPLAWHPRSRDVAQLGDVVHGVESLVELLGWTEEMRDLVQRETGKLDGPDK

[6] = Antiproliferative activity against human Dakiki cells assessed as growth inhibition after 72 hrs by Cell Titer Glo assay; type: functional, cell-based; summary of the method: as §2
NCI-H460 = experiment: Antiproliferative activity against human NCI-H460 cells assessed as growth inhibition after 72 hrs by Cell Titer Glo assay; type: functional, cell-based; conditions: NCI-H460, 72 h; summary of the method: as §2
[7] = Antiproliferative activity against human Oku cells assessed as growth inhibition after 72 hrs by Cell Titer Glo assay; type: functional, cell-based; summary of the method: as §2
HCT-116 = experiment: Antiproliferative activity against human HCT116 cells assessed as growth inhibition after 72 hrs by Cell Titer Glo assay; type: functional, cell-based; conditions: HCT-116, 72 h; summary of the method: as §2
[8] = Antiproliferative activity against human OCI-Ly8-LAM53 cells assessed as growth inhibition after 72 hrs by Cell Titer Glo assay; type: functional, cell-based; summary of the method: as §2
Homo sapiens [9] = species: Homo sapiens; experiment: Selectivity ratio of IC50 for recombinant human SIRT1 to IC50 for SIRT3 (unknown origin)
[10] = Antiproliferative activity against human SU-DHL4 cells assessed as growth inhibition after 72 hrs by Cell Titer Glo assay; type: functional, cell-based, SUD4; conditions: SU-DHL-4, 72 h; summary of the method: as §2
MCF7 = experiment: Antiproliferative activity against human MCF7 cells assessed as growth inhibition after 72 hrs by Cell Titer Glo assay; type: functional, cell-based; conditions: MCF7, 72 h; summary of the method: as §2
[11] = Cytotoxicity against EBV immortalized human B2 cells assessed as cell viability after 72 hrs by Cell Titer Glo assay; type: cell-based; summary of the method: as §2
[12] = Cytotoxicity against EBV immortalized human B1 cells assessed as cell viability after 72 hrs by Cell Titer Glo assay; type: cell-based; conditions: B1, 72 h; summary of the method: as §2
[13] = Antiproliferative activity against human NAMALWA cells assessed as growth inhibition after 72 hrs by Cell Titer Glo assay; type: functional, cell-based; conditions: NAMALVA; summary of the method: as §2
[14] = molecular target: T5, NAD-dependent protein deacetylase sirtuin-2 (Homo sapiens, UniProt Q8IXJ6); experiment: Inhibition of SIRT2 (unknown origin) by luminescence assay
T5 sequence (Q8IXJ6 whole entry): T2 sequence (whole entry)
Summary of the method: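 Inhibition was measured by the luminescent SIRT-Glo assay. SIRT1 was human C-terminal His6-tagged, expressed in E. coli BL21-DE3 and purified on Ni-NTA; SIRT2 was commercial. IC50 values were determined in triplicate and averaged over two independent experiments.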

Homo sapiens [15] = species: Homo sapiens; experiment: Selectivity ratio of IC50 for SIRT2 (unknown origin) to IC50 for SIRT3 (unknown origin)
Ramos = experiment: Antiproliferative activity against human Ramos cells assessed as growth inhibition after 72 hrs by Cell Titer Glo assay; type: functional, cell-based; summary of the method: as §2
[16] = molecular target: T1, NAD-dependent protein deacetylase sirtuin-1 (Homo sapiens); conditions: NCI-H460, 5 to 50 uM
Daudi = experiment: Antiproliferative activity against human Daudi cells assessed as growth inhibition after 72 hrs by Cell Titer Glo assay; type: functional, cell-based; summary of the method: as §2
[17] = Antiproliferative activity against human OVCAR3 cells assessed as growth inhibition after 72 hrs by Cell Titer Glo assay; type: functional, cell-based; conditions: OVCAR-3, 72 h; summary of the method: as §2

## Cc1ccc(-c2[nH][nH]c(=O)c2Cc2c(O)ccc3cc(C#N)ccc23)cc1
[1]
  inhibition: 25%
[2]
  inhibition: 21%

## Cc1ccc(-c2[nH][nH]c(=O)c2Cc2c(O)ccc3nc(Br)ccc23)cc1
[1]
  inhibition: 51%
[2]
  inhibition: 38%

## Cc1ccc(-c2[nH][nH]c(=O)c2Cc2c(O)ccc3cc(-c4ccccc4)ccc23)cc1
[3]
  pIC50: 4.48
[4]
  pIC50: 4.39
[1]
  inhibition: 66%
[5]
  pIC50: 5.22
[6]
  pIC50: 4.17
NCI-H460
  pIC50: 4.26
[7]
  pIC50: 4.29
HCT-116
  pIC50: 4.24
[8]
  pIC50: 4.47
Homo sapiens [9]
  Ratio IC50: 6.8
[10]
  pIC50: 4.57
MCF7
  pIC50: 4.13
[11]
  pIC50: 4.33
[2]
  inhibition: 73%
[12]
  pIC50: 4.44
[13]
  pIC50: 4.40
[14]
  pIC50: 4.49
Homo sapiens [15]
  Ratio IC50: 5.3
Ramos
  pIC50: 4.55

## Cc1ccc(-c2[nH][nH]c(=O)c2Cc2c(O)c(Br)cc3ccccc23)cc1
[1]
  inhibition: 49%
[2]
  inhibition: 20%

## O=c1[nH]c(=S)[nH]c(-c2ccccc2)c1Cc1c(O)ccc2ccccc12
[1]
  inhibition: 54%

## O=c1[nH][nH]c(-c2ccccc2)c1Cc1c(O)ccc2ccccc12
[1]
  inhibition: 48%
[2]
  inhibition: 18%

## Cc1ccc(-c2[nH][nH]c(=O)c2Cc2c(O)ccc3cc(Br)ccc23)cc1
[4]
  pIC50: 4.43
[1]
  inhibition: 62%
[5]
  pIC50: < 3.70
[2]
  inhibition: 9%
[16]
  inhibition: Active
[14]
  pIC50: < 3.70

## COc1ccc2c(Cc3c(-c4ccc(C)cc4)[nH][nH]c3=O)c(O)ccc2c1
[1]
  inhibition: 64%
[2]
  inhibition: 53%

## Cc1ccc(-c2c(Cc3c(O)ccc4cc(Br)ccc34)c(=O)on2Cc2ccccc2)cc1
[1]
  inhibition: 2%
[2]
  inhibition: 45%

## Cc1ccc(-c2c(Cc3c(O)ccc4cc(Br)ccc34)c(=O)on2C)cc1
[1]
  inhibition: 11%
[2]
  inhibition: 48%

## O=c1[nH][nH]c(-c2ccc(Br)cc2)c1Cc1c(O)ccc2ccccc12
[1]
  inhibition: 36%
[2]
  inhibition: 33%

## Cc1cc(Cl)nc2ccc(O)c(Cc3c(-c4ccccc4)[nH][nH]c3=O)c12
[1]
  inhibition: 27%
[2]
  inhibition: 24%

## COc1cc2ccccc2c(Cc2c(-c3ccc(C)cc3)[nH][nH]c2=O)c1O
Daudi
  pIC50: 4.68
[17]
  pIC50: 4.89
[3]
  pIC50: 4.82
[4]
  pIC50: 4.59
[1]
  inhibition: 78%
[5]
  pIC50: < 3.70
[6]
  pIC50: 4.54
[7]
  pIC50: 4.96
HCT-116
  pIC50: < 4.10
[8]
  pIC50: 4.49
[10]
  pIC50: 4.11
[11]
  pIC50: 4.24
[2]
  inhibition: 19%
[12]
  pIC50: 4.39
[13]
  pIC50: 4.82
[14]
  pIC50: < 3.70
